Compound activity from PubChem.
FLuc act counter – affects firefly luciferase, flagging false hits in luciferase stimulation screens. P08659. ATPlite luciferase biochemical, luminescence, 10 min; 0 = ATP-free wells, 1 = DMSO control. activation factor at 10 µM. 200,000 tested, under 10 active. AID 1027;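 active = luciferase activation factor, scaled between plate controls, of at least 2 with compound at 10 µM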
Target sequence (P08659 whole entry, looked up): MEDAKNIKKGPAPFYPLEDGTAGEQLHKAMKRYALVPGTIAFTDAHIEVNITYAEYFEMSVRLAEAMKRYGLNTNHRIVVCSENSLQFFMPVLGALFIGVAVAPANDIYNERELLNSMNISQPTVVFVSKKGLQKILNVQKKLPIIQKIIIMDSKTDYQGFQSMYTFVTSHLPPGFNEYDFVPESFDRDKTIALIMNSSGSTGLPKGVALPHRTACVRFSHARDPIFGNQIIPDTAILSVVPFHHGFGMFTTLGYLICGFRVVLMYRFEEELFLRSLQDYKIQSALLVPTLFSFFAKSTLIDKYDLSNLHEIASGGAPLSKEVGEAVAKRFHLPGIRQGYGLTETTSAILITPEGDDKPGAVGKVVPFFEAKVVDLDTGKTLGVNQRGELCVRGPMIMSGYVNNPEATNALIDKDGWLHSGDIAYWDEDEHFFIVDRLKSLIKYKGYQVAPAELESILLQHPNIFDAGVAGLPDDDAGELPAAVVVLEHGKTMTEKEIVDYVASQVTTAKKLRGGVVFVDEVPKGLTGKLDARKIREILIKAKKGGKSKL
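assay system = Luciferase/luciferin detection reagent, cell-free biochemical luciferase assay | also added = ATP substrate | times = 10 min post-reagent at room temperature | measured by = luminescence from luciferase reaction | measure = luciferase activation, seen as luminescence increase over controls | benchmarks = low control with PBS replacing ATP, high control enzyme plus ATP without compound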
STAT1 activator – STAT1 signaling activation | NIH 3T3 STAT1-luciferase reporter, IFN-gamma, luminescence; 100% = IFN-gamma alone, no compound | activation (% of control), % at 5.5 µM | actives 2.6% (n = 200,000);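 active = activation above the screen-wide mean activation plus 3 SD, cut at about 130% in these data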
NF-kB expr up – NF-kB expression increase, human neuronal cells; fold change at 12.5 µM; NF-kB reporter expression; stronger effect = higher value; actives 1.6% (n = 190,000); in the data active = fold change above about 3.3
APP 5'UTR act – APP 5'UTR luciferase reporter activation; activation, % at 2 µM; actives 1% (n = 190,000); SH-SY5Y APP 5'UTR luciferase reporter, luminescence; zero percent = DMSO vehicle wells;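 active = activation above a set limit, based on mean plus 3 SD of controls, cut at about 140% in these data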
FLuc inh counter – inhibits firefly luciferase, flagging false hits in luciferase inhibition screens. ATPLite firefly luciferase biochemical luminescence, 10 min. inhibition, % at 10 µM. actives 1.5% (n = 200,000);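 active = inhibition above about 50% when tested at 10 µM, limit read from the data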
Each line names hits and unclear results; the compound was inactive in the other large screens. Only some compounds are listed: those with a hit (about 4.1% of all), similar ones and a draw of the others.

O=C(CSc1ncnc2ccccc12)c1cccs1	NF-kB expr up 4.6, APP 5'UTR act 139, FLuc inh counter 70
Cc1cccc(N(CC(=O)NCCSc2nc3ccccc3s2)S(=O)(=O)c2ccccc2)c1	none
Cc1[nH]n(-c2ccccc2)c(=O)c1C=NC1CCCCC1	NF-kB expr up 6.1
Fc1ccc(Nc2nc(-c3cccnc3)cs2)cc1	STAT1 activator 136, NF-kB expr up 3.6
CCOc1ccc(N(C(C)C(=O)NN=C2CCCCCCC2)S(C)(=O)=O)cc1 (stereo not drawn)	none
Cn1cccc1C1Nc2ccccc2NC2=C1C(=O)CC(C)(C)C2 (stereo not drawn)	APP 5'UTR act 139
Cc1nc(C(C)NC(=O)CCc2nnc(CCCc3ccccc3)o2)c(C)s1 (stereo not drawn)	STAT1 activator 149
O=[N+]([O-])c1cccc(/C=N/NS(=O)(=O)c2ccccc2)c1	none
COC(=O)c1ccccc1NC(=O)c1ccc(-c2ccc(Br)cc2)o1	STAT1 activator 138.5
Cc1nc(C)c(-c2csc(Nc3cccc(O)c3)n2)s1	NF-kB expr up 4.3, APP 5'UTR act 166
O=C1C(=O)c2ccc(-c3ccccc3)cc2-c2ccccc21	none
CCN1C(=O)c2ccc(C(=O)Nc3ncc(C)s3)cc2C1=O	FLuc inh counter 86.0
Cc1ccc(Nc2nc(CSc3nnc(-c4ccncc4)n3C)cs2)cc1	NF-kB expr up 4.4, FLuc inh counter 90
Cc1nc2n(c(=O)c1CCN1CCC(c3noc4cc(F)ccc34)CC1)CCCC2	none (no result: STAT1 activator, NF-kB expr up, APP 5'UTR act)
CC(C)Sc1nc(N)nc(-c2cccs2)c1C#N	STAT1 activator 134 (no result: APP 5'UTR act)
Cc1nc2ccccc2nc(=O)c1NNc1ccccc1	STAT1 activator 129
Cc1ccc(C(C(=O)NC2CCCCC2)N(CC2CCCO2)C(=O)CNC(=O)c2cccs2)cc1 (stereo not drawn)	none
O=C(CCCOc1ccccc1)N1CCCc2ccccc21	none
COc1ccc(C2=NN(C(N)=S)C(c3ccccc3)C2)cc1 (stereo not drawn)	none
CCn1c(C)cc(/C=C2/SC(=S)N(CC(=O)O)C2=O)c1C	FLuc inh counter 80
CCCCCCNCC1OCc2ccccc2CO1	none
CC(C)CCOc1ccc(Cl)cc1CN1CCOCC1	none
CCN1CCN(C(=S)NCC(C)C)CC1	none (no result: APP 5'UTR act)
O=C1c2ccccc2-c2nnc(-c3ccc(O)cc3)cc21	FLuc inh counter 90
COc1ccccc1CCc1nnc(CCC(=O)N(C)Cc2ccncc2C)o1	none
COc1ccc(C)cc1C1=Nc2ccccc2C1(C)C	none
CCOC(=O)c1ccc2nc(C)c(CCC(C)=O)c(Cl)c2c1	STAT1 activator 129
O=[N+]([O-])c1ccc(O)c(Nc2ncnc3ccccc23)c1	none
COC(=O)c1cccc(NC(N)=S)c1	none
O=C(c1ccc(Cl)cc1)c1cnc(-c2ccccc2)s1	none
CCC(C)c1ccc(NC(=O)c2cccnc2)cc1 (stereo not drawn)	STAT1 activator 133, NF-kB expr up 3.9
COc1ccc(-c2nnc(-c3ccc(N)cc3)o2)cc1	STAT1 activator 140, NF-kB expr up 5.7, FLuc inh counter 68
CNC(=O)CCc1nc(-c2ccc(C(C)(C)C)cc2)no1	FLuc inh counter 58.2
CC(C)NC(=O)COc1ccc2c(c1)C(=O)CC(C)(C)O2	none
CCOC(=O)c1c(C)oc2c1c(CN1CCN(CCO)CC1)c(O)c1ccccc12	none
CCOc1ccc2nc(NC(=O)c3cccnc3)sc2c1	STAT1 activator 132, FLuc inh counter 60
CCN(CC)c1ccc(/C=N/NC(=O)c2cnccn2)cc1	STAT1 activator 132, FLuc inh counter 66
CCOc1cc(/C=N/NC(=O)Nc2ccccc2)ccc1O	none
CC(=O)OCCCNc1cc(Sc2nc3ccccc3s2)c2nonc2c1[N+](=O)[O-]	STAT1 activator 132
CCOc1c2ccc(C(=O)N[C@H](C)C3CCCCC3)cc2nn1CCOC	none
COc1ccc2cc3c(N)c(C(=O)NCc4ccco4)sc3nc2c1	STAT1 activator 137
CSc1ccc(Cl)c(C(=O)OCC(=O)NC2CC2)c1	none
Cc1ccc(Nc2nc(-c3ccccc3)c(CC(=O)O)s2)cc1	STAT1 activator 131
COc1ccc2c(CC(=O)N3CCN(S(=O)(=O)c4cccs4)CC3)coc2c1	none
OCC1(Cc2cccc(F)c2)CCN(Cc2ccc3cccc(F)c3n2)CC1	none
O=C(/C=C/c1ccc2c(c1)OCO2)c1ccco1	FLuc inh counter 58
NS(=O)(=O)c1ccc2nc(NC(=O)c3ccncc3)sc2c1	FLuc inh counter 64 (no result: NF-kB expr up)
Cc1ccccc1-c1nnc(-c2ccccc2)o1	STAT1 activator 131, NF-kB expr up 4.2, APP 5'UTR act 138
c1ccc2c(C3=NNC(=NC4CC4)SC3)c[nH]c2c1	FLuc inh counter 53
CCOc1ccc2nc(SCC(=O)c3cccs3)sc2c1	STAT1 activator 131, NF-kB expr up 4.4
Cc1cc2c(C)nc(-c3ccccc3)nc2o1	STAT1 activator 130
O=C(Cc1ccccc1)Nc1nonc1NC(=O)c1ccccc1	NF-kB expr up 3.7
CC(C)CNC(C)C(=O)Nc1ccc(S(N)(=O)=O)cc1 (stereo not drawn)	none
CC(C)(C)NC(=S)NNC(=O)c1ccc2ncccc2c1	STAT1 activator 136
CCOC(=O)c1cc(OC(=O)c2cccs2)n(-c2ccccc2)n1	none
CCC(C)c1ccc(O)c(NC(=O)c2cccnc2)c1 (stereo not drawn)	none
COc1ccc(-c2nnc(-c3cccs3)o2)cc1OC	STAT1 activator 150
Cc1ccc(/C=N/NC(=O)c2csc3c2CCCC3)cc1	NF-kB expr up 3.77
COC(=O)c1c(-c2ccc(F)cc2)csc1NC(=O)c1ccco1	STAT1 activator 146
COc1cc(CCC(=O)OCC(=O)NCc2ccc(Cl)cc2)cc(OC)c1OC	none
COc1ccc(-c2csc(NC3=NCCCCC3)n2)cc1	none
COc1ccccc1CCc1nnc(CCC(=O)N(C)Cc2cccc3cnccc23)o1	STAT1 activator 131
CCOC(=O)CSc1nnc(-c2ccc(S(=O)(=O)N3CCOCC3)cc2)n1-c1ccccc1	none
O=C(Nc1cccc(F)c1)/C(=C\c1ccco1)NC(=O)c1cccs1	none
COC(=O)c1cc2c(s1)-c1ccccc1CC2	none
COc1ccc2nc(-c3ccc(N)cc3)[nH]c2c1	FLuc inh counter 65
Clc1ccc(-n2ncc3c(NCc4ccccn4)ncnc32)cc1	STAT1 activator 149.6
O=C(Nc1nc(NC(=O)c2ccco2)n(-c2ccccc2)n1)c1ccccc1	none
Cc1ccc(-c2nc3ccc(Cl)cc3n2OC(C)C(=O)O)cc1 (stereo not drawn)	STAT1 activator 141
CCOc1ccc(NC(=O)c2oc3ccccc3c2NC(=O)CC)cc1	NF-kB expr up 5.1
CCOc1ccc(-c2nnc(-c3cccs3)o2)cc1	NF-kB expr up 4.2, FLuc inh counter 65
CCOc1ccc(/C=N/OCC(=O)NC(c2ccccc2)c2ccccc2)cc1	none
CC(C)(C)C1CCc2c(C(=O)N/N=C/c3cccs3)csc2C1 (stereo not drawn)	STAT1 activator 129.2
Cc1ccc(CNc2ncnc3c2cnn3-c2ccccc2)cc1	none
